Results published in ChEMBL document CHEMBL3576799, “Aranciamycins I and J, Antimycobacterial Anthracyclines from an Australian Marine-Derived Streptomyces sp” (J Nat Prod, 2015).
Converted amounts (≈) assume the structure as drawn.

How the values were obtained:
[1] = tested on: Escherichia coli; assay: Antibacterial activity against Escherichia coli ATCC 11775 after 24 hrs by spectrophotometric analysis; assay type: functional, organism-based; conditions: DSM 30083 = JCM 1649 = ATCC 11775, 24 h
[2] = Cytotoxicity against human KB-3-1 cells assessed as growth inhibition after 48 hrs by MTT assay; assay type: functional, cell-based; conditions: KB 3-1, 48 h
Method in brief: (§1)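 Modified MTT assay on adherent human cancer lines: SW620 (epithelial-like colorectal carcinoma), NCI-H460 (epithelial-like lung carcinoma), KB-3-1 (epithelial-like cervix carcinoma) and HepG2 (hepatocellular carcinoma). Output given as IC50.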

[3] = tested on: Bacillus spizizenii; assay: Antibacterial activity against Bacillus subtilis ATCC 6633 after 24 hrs by spectrophotometric analysis; assay type: functional, organism-based; conditions: ATCC 6633, 24 h
[4] = tested on: HepG2; assay: Cytotoxicity against human HepG2 cells assessed as growth inhibition after 48 hrs by MTT assay; assay type: functional, cell-based; conditions: HepG2, 48 h; method in brief: as §1
[5] = tested on: Pseudomonas aeruginosa; assay: Antibacterial activity against Pseudomonas aeruginosa ATCC 10145 after 24 hrs by spectrophotometric analysis; assay type: functional, organism-based; conditions: ATCC 10145, 24 h
[6] = tested on: Staphylococcus aureus; assay: Antibacterial activity against Staphylococcus aureus ATCC 25923 after 24 hrs by spectrophotometric analysis; assay type: functional, organism-based; conditions: ATCC 25923, 24 h
[7] = tested on: SW-620; assay: Cytotoxicity against human SW620 cells assessed as growth inhibition after 48 hrs by MTT assay; assay type: functional, cell-based; conditions: SW-620, 48 h; method in brief: as §1
[8] = tested on: Staphylococcus aureus; assay: Antibacterial activity against Staphylococcus aureus ATCC 9144 after 24 hrs by spectrophotometric analysis; assay type: functional, organism-based; conditions: ATCC 9144, 24 h
[9] = tested on: Bacillus subtilis; assay: Antibacterial activity against Bacillus subtilis ATCC 6051 after 24 hrs by spectrophotometric analysis; assay type: functional, organism-based; conditions: ATCC 6051, 24 h
[10] = tested on: NCI-H460; assay: Cytotoxicity against human NCI-H460 cells assessed as growth inhibition after 48 hrs by MTT assay; assay type: functional, cell-based; conditions: NCI-H460, 48 h; method in brief: as §1
[11] = tested on: Candida albicans; assay: Antifungal activity against Candida albicans ATCC 90028 after 48 hrs by spectrophotometric analysis; assay type: functional, organism-based; conditions: ATCC 90028, 48 h

Row | SMILES | IC50 [1] | MIC [1] | IC50 [2] | IC50 [3] | MIC [3] | IC50 [4] | IC50 [5] | MIC [5] | IC50 [6] | MIC [6] | IC50 [7] | IC50 [8] | MIC [8] | IC50 [9] | MIC [9] | IC50 [10] | IC50 [11] | MIC [11]
1 | C[C@@H]1O[C@@H](O[C@H]2C[C@](C)(O)Cc3cc4c(c(O)c32)C(=O)c2c(O)cccc2C4=O)[C@H](O)[C@H](O)[C@H]1O | > 30 µM | > 30 µM | > 30 µM | 3 µM | 7.5 µM (≈ 3.65 µg/mL) | 12 µM | > 30 µM | > 30 µM | > 30 µM | > 30 µM | 7.5 µM | > 30 µM | > 30 µM | 1.1 µM | 3.7 µM (≈ 1.8 µg/mL) | 9 µM | > 30 µM | > 30 µM
2 | CO[C@H]1[C@H](O[C@H]2C[C@](C)(O)C(=O)c3cc4c(c(O)c32)C(=O)c2c(O)cccc2C4=O)O[C@@H](C)[C@H](O)[C@H]1O | > 30 µM | > 30 µM | > 30 µM | 2.8 µM | 7.5 µM (≈ 3.86 µg/mL) | 12 µM | > 30 µM | > 30 µM | > 30 µM | > 30 µM | 10 µM | > 30 µM | > 30 µM | 2.4 µM | 7.2 µM (≈ 3.7 µg/mL) | > 30 µM | > 30 µM | > 30 µM
3 | CO[C@H]1[C@H](O[C@H]2C[C@](C)(O)Cc3cc4c(c(O)c32)C(=O)c2c(O)cccc2C4=O)O[C@@H](C)[C@H](O)[C@H]1O | > 30 µM | > 30 µM | > 30 µM | 2.4 µM | 7.5 µM (≈ 3.75 µg/mL) | > 30 µM | > 30 µM | > 30 µM | > 30 µM | > 30 µM | > 30 µM | > 30 µM | > 30 µM | 2.8 µM | 7.5 µM (≈ 3.75 µg/mL) | > 30 µM | > 30 µM | > 30 µM
4 | CO[C@H]1[C@H](O[C@@H]2c3c(cc4c(c3O)C(=O)c3c(O)cccc3C4=O)C(=O)[C@@](C)(O)[C@H]2OC)O[C@@H](C)[C@H](O)[C@H]1O [ARANCIAMYCIN] | > 30 µM | > 30 µM | > 30 µM | 5.8 µM | 15 µM (≈ 8.17 µg/mL) | 18 µM | > 30 µM | > 30 µM | > 30 µM | > 30 µM | > 30 µM | > 30 µM | > 30 µM | 6 µM | 15 µM (≈ 8.17 µg/mL) | > 30 µM | > 30 µM | > 30 µM
